From ChEMBL document CHEMBL4622944 (Bioorg Med Chem Lett, 2020)

Legend:
[1] = tested on: HCT-116; assay: Antiproliferative activity against human HCT116 cells assessed as reduction in cell viability by MTT assay; assay type: functional, cell-based
[2] = tested on: PC-3; assay: Antiproliferative activity against human PC3 cells assessed as reduction in cell viability by MTT assay; assay type: functional, cell-based
[3] = tested on: A549; assay: Antiproliferative activity against human A549 cells assessed as reduction in cell viability by MTT assay; assay type: functional, cell-based
[4] = tested on: HCT-116; assay: Induction of cell cycle arrest in human HCT116 cells assessed as S phase at 9 uM incubated for 24 hrs by annexin V and propidium iodide staining based flow cytometry analysis (reference value: 16.08 %); assay type: functional
In short: (§1)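 HCT116 cells treated 24 h at 0.33, 1.0 or 9.0 µM alongside a non-treated control. Cells were fixed, stained with Annexin-V and propidium iodide, and DNA content was measured by flow cytometry. Percentages of cells in G1, S and G2 phases were quantified.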

[5] = tested on: HCT-116; assay: Induction of cell cycle arrest in human HCT116 cells assessed as G1 phase at 1 uM incubated for 24 hrs by annexin V and propidium iodide staining based flow cytometry analysis (reference value: 61.81 %); assay type: functional; in short: as §1
[6] = tested on: HCT-116; assay: Induction of cell cycle arrest in human HCT116 cells assessed as G2 phase at 0.33 uM incubated for 24 hrs by annexin V and propidium iodide staining based flow cytometry analysis (reference value: 22.11 %); assay type: functional; in short: as §1
[7] = tested on: HCT-116; assay: Induction of apoptosis in human HCT116 cells assessed as early apoptotic cells at 3 uM incubated for 24 hrs by annexin V FITC and propidium iodide staining based flow cytometry analysis (reference value: 7.9 %); assay type: functional
[8] = tested on: HCT-116; assay: Induction of apoptosis in human HCT116 cells assessed as early apoptotic cells at 9 uM incubated for 24 hrs by annexin V FITC and propidium iodide staining based flow cytometry analysis (reference value: 7.9 %); assay type: functional
[9] = tested on: HCT-116; assay: Inhibition of cell migration in human HCT116 cells assessed as inhibition of wound healing rate measured upto 48 hrs by phase contrast microscopy; assay type: functional, cell-based
In short: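 Wound-healing scratch assay in HCT116 monolayers treated at 0.3 and 3 µM versus blank control. Phase-contrast images were taken at 0, 24 and 48 h, and the wound-healing rate was assessed.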

[10] = tested on: HCT-116; assay: Induction of apoptosis in human HCT116 cells assessed as total apoptotic cells at 9 uM incubated for 24 hrs by annexin V FITC and propidium iodide staining based flow cytometry analysis (reference value: 18.9%); assay type: functional
[11] = tested on: HCT-116; assay: Induction of apoptosis in human HCT116 cells incubated for 24 hrs by annexin V FITC and propidium iodide staining based flow cytometry analysis; assay type: functional, cell-based
[12] = tested on: HCT-116; assay: Induction of apoptosis in human HCT116 cells assessed as necrotic cells at 9 uM incubated for 24 hrs by annexin V FITC and propidium iodide staining based flow cytometry analysis (reference value: 0.2 %); assay type: functional
[13] = tested on: HCT-116; assay: Induction of cell cycle arrest in human HCT116 cells assessed as S phase at 1 uM incubated for 24 hrs by annexin V and propidium iodide staining based flow cytometry analysis (reference value: 16.08 %); assay type: functional; in short: as §1
[14] = tested on: HCT-116; assay: Induction of cell cycle arrest in human HCT116 cells assessed as G2 phase at 1 uM incubated for 24 hrs by annexin V and propidium iodide staining based flow cytometry analysis (reference value: 22.11 %); assay type: functional; in short: as §1
[15] = tested on: HCT-116; assay: Induction of cell cycle arrest in human HCT116 cells assessed as S phase at 0.33 uM incubated for 24 hrs by annexin V and propidium iodide staining based flow cytometry analysis (reference value: 16.08 %); assay type: functional; in short: as §1
[16] = tested on: HCT-116; assay: Induction of apoptosis in human HCT116 cells assessed as late apoptotic cells at 9 uM incubated for 24 hrs by annexin V FITC and propidium iodide staining based flow cytometry analysis (reference value: 11 %); assay type: functional
[17] = tested on: HCT-116; assay: Induction of apoptosis in human HCT116 cells assessed as late apoptotic cells at 1 uM incubated for 24 hrs by annexin V FITC and propidium iodide staining based flow cytometry analysis (reference value: 11 %); assay type: functional
[18] = tested on: HCT-116; assay: Induction of cell cycle arrest in human HCT116 cells assessed as G2 phase at 9 uM incubated for 24 hrs by annexin V and propidium iodide staining based flow cytometry analysis (reference value: 22.11 %); assay type: functional; in short: as §1
[19] = tested on: HCT-116; assay: Induction of apoptosis in human HCT116 cells assessed as necrotic cells at 1 uM incubated for 24 hrs by annexin V FITC and propidium iodide staining based flow cytometry analysis (reference value: 0.2 %); assay type: functional
[20] = tested on: HCT-116; assay: Induction of apoptosis in human HCT116 cells assessed as viable cells at 1 uM incubated for 24 hrs by annexin V FITC and propidium iodide staining based flow cytometry analysis (reference value: 80.9 %); assay type: functional; conditions: HCT-116, 24 h, read-out: Activity
[21] = tested on: HCT-116; assay: Induction of apoptosis in human HCT116 cells assessed as viable cells at 3 uM incubated for 24 hrs by annexin V FITC and propidium iodide staining based flow cytometry analysis (reference value: 80.9 %); assay type: functional; conditions: HCT-116, 24 h, read-out: Activity
[22] = tested on: HCT-116; assay: Induction of cell cycle arrest in human HCT116 cells assessed as G1 phase at 9 uM incubated for 24 hrs by annexin V and propidium iodide staining based flow cytometry analysis (reference value: 61.81 %); assay type: functional; in short: as §1
[23] = tested on: HCT-116; assay: Induction of apoptosis in human HCT116 cells assessed as viable cells at 9 uM incubated for 24 hrs by annexin V FITC and propidium iodide staining based flow cytometry analysis (reference value: 80.9 %); assay type: functional; conditions: HCT-116, 24 h, read-out: Activity
[24] = tested on: HCT-116; assay: Induction of cell cycle arrest in human HCT116 cells assessed as G1 phase at 0.33 uM incubated for 24 hrs by annexin V and propidium iodide staining based flow cytometry analysis (reference value: 61.81 %); assay type: functional; in short: as §1
[25] = tested on: HCT-116; assay: Induction of apoptosis in human HCT116 cells assessed as late apoptotic cells at 3 uM incubated for 24 hrs by annexin V FITC and propidium iodide staining based flow cytometry analysis (reference value: 11 %); assay type: functional
[26] = tested on: HCT-116; assay: Induction of apoptosis in human HCT116 cells assessed as necrotic cells at 3 uM incubated for 24 hrs by annexin V FITC and propidium iodide staining based flow cytometry analysis (reference value: 0.2 %); assay type: functional
[27] = tested on: HCT-116; assay: Induction of apoptosis in human HCT116 cells assessed as early apoptotic cells at 1 uM incubated for 24 hrs by annexin V FITC and propidium iodide staining based flow cytometry analysis (reference value: 7.9%); assay type: functional

Cn1c(=O)c(=O)n(C2CCCC2)c2nc(N/N=C/c3ccccc3)ncc21
IC50 [1]: > 100 µM
IC50 [2]: 48.2 µM
IC50 [3]: > 100 µM

Cn1c(=O)c(=O)n(C2CCCC2)c2nc(N/N=C/c3cccc(Cl)c3Cl)ncc21
IC50 [1]: 26.4 µM
IC50 [2]: 17.2 µM
IC50 [3]: 39.1 µM

Cn1c(=O)c(=O)n(C2CCCC2)c2nc(N/N=C/c3ccco3)ncc21
IC50 [1]: 78.7 µM
IC50 [2]: 72.2 µM
IC50 [3]: > 100 µM

Cn1c(=O)c(=O)n(C2CCCC2)c2nc(N/N=C/c3ccc(O)c(F)c3)ncc21
IC50 [1]: 59.3 µM
IC50 [2]: 85.2 µM
IC50 [3]: 97.8 µM

COc1cccc(/C=N/Nc2ncc3c(n2)n(C2CCCC2)c(=O)c(=O)n3C)c1
IC50 [1]: 45.8 µM
IC50 [2]: 20.7 µM
IC50 [3]: 27.4 µM

CSc1ccc(/C=N/Nc2ncc3c(n2)n(C2CCCC2)c(=O)c(=O)n3C)cc1
IC50 [1]: 9.01 µM
IC50 [2]: 21 µM
IC50 [3]: 14.1 µM

Cn1c(=O)c(=O)n(C2CCCC2)c2nc(N/N=C/c3cccc(O)c3)ncc21
IC50 [1]: 37.2 µM
IC50 [2]: 36.3 µM
IC50 [3]: > 100 µM

COc1ccc(/C=N/Nc2ncc3c(n2)n(C2CCCC2)c(=O)c(=O)n3C)c(OC)c1
IC50 [1]: > 100 µM
IC50 [2]: > 100 µM
IC50 [3]: > 100 µM

Cn1c(=O)c(=O)n(C2CCCC2)c2nc(N/N=C/c3ccc(F)cc3Cl)ncc21
IC50 [1]: 13.8 µM
IC50 [2]: 15.2 µM
IC50 [3]: 11 µM

Cn1c(=O)c(=O)n(C2CCCC2)c2nc(N/N=C/c3ccc(O)c(Br)c3)ncc21
IC50 [1]: 17.7 µM
IC50 [2]: 11.6 µM
IC50 [3]: 12.8 µM

Cn1c(=O)c(=O)n(C2CCCC2)c2nc(N/N=C/c3ccc(F)cc3Br)ncc21
IC50 [1]: 8.39 µM
IC50 [2]: 9.25 µM
IC50 [3]: 6.59 µM

Cn1c(=O)c(=O)n(C2CCCC2)c2nc(N/N=C/c3cc([N+](=O)[O-])ccc3Cl)ncc21
IC50 [1]: 5.61 µM
IC50 [2]: 9.26 µM
IC50 [3]: 8.78 µM

COc1ccc(/C=N/Nc2ncc3c(n2)n(C2CCCC2)c(=O)c(=O)n3C)cc1
IC50 [1]: 36.1 µM
IC50 [2]: 26.2 µM
IC50 [3]: > 100 µM

Cn1c(=O)c(=O)n(C2CCCC2)c2nc(N/N=C/c3ccc(Cl)cc3)ncc21
IC50 [1]: 9.81 µM
IC50 [2]: 8.42 µM
IC50 [3]: 6.89 µM

Cn1c(=O)c(=O)n(C2CCCC2)c2nc(N/N=C/c3ccc(O)cc3)ncc21
IC50 [1]: 72.5 µM
IC50 [2]: > 100 µM
IC50 [3]: > 100 µM

Cc1ccc(/C=N/Nc2ncc3c(n2)n(C2CCCC2)c(=O)c(=O)n3C)cc1C
IC50 [1]: 62.9 µM
IC50 [2]: 39 µM
IC50 [3]: 30.2 µM

Cn1c(=O)c(=O)n(C2CCCC2)c2nc(N/N=C/c3ccc(F)cc3F)ncc21
IC50 [1]: 19.8 µM
IC50 [2]: 13.2 µM
IC50 [3]: 18.3 µM

Cn1c(=O)c(=O)n(C2CCCC2)c2nc(N/N=C/c3ccccc3F)ncc21
IC50 [1]: 20.7 µM
IC50 [2]: 27.6 µM
IC50 [3]: 31.2 µM

Cn1c(=O)c(=O)n(C2CCCC2)c2nc(N/N=C/c3ccc(C(F)(F)F)cc3)ncc21
IC50 [1]: 29 µM
IC50 [2]: 23.6 µM
IC50 [3]: 40.6 µM

COc1cc(/C=N/Nc2ncc3c(n2)n(C2CCCC2)c(=O)c(=O)n3C)cc(OC)c1OC
IC50 [1]: 22.9 µM
IC50 [2]: 17.5 µM
IC50 [3]: 18.3 µM

Cn1c(=O)c(=O)n(C2CCCC2)c2nc(N/N=C/c3cccs3)ncc21
IC50 [1]: 52.6 µM
IC50 [2]: 75.6 µM
IC50 [3]: > 100 µM

Cn1c(=O)c(=O)n(C2CCCC2)c2nc(N/N=C/c3cc(C(F)(F)F)cc(C(F)(F)F)c3)ncc21
Activity [4]: 11.41%
Activity [5]: 65.46%
Activity [6]: 17.31%
IC50 [1]: 4.36 µM
IC50 [2]: 8.2 µM
Activity [7]: 10.2%
Activity [8]: 20.3%
inhibition [9]: Dose-dependent effect
Activity [10]: 38.3%
Activity [11]: Dose-dependent effect
Activity [12]: 0.4%
Activity [13]: 16.56%
IC50 [3]: 3.23 µM
Activity [14]: 17.98%
Activity [15]: 20%
Activity [16]: 18%
Activity [17]: 11.1%
Activity [18]: 21.39%
Activity [19]: 0.5%
viability at 1 µM [20]: 78.1%
viability at 3 µM [21]: 77.4%
Activity [22]: 67.2%
viability at 9 µM [23]: 61.3%
Activity [24]: 62.69%
Activity [25]: 12.2%
Activity [26]: 0.2%
Activity [27]: 10.3%

Cc1cc(C)c(/C=N/Nc2ncc3c(n2)n(C2CCCC2)c(=O)c(=O)n3C)c(C)c1
IC50 [1]: 7.92 µM
IC50 [2]: 13.9 µM
IC50 [3]: 12 µM

Cn1c(=O)c(=O)n(C2CCCC2)c2nc(N/N=C/c3ccc(F)c(Cl)c3)ncc21
IC50 [1]: 9.02 µM
IC50 [2]: 8.55 µM
IC50 [3]: 9.41 µM

Cc1cccc(/C=N/Nc2ncc3c(n2)n(C2CCCC2)c(=O)c(=O)n3C)c1
IC50 [1]: > 100 µM
IC50 [2]: 53.6 µM
IC50 [3]: 34.5 µM

Cn1c(=O)c(=O)n(C2CCCC2)c2nc(N/N=C/c3ccc(S(C)(=O)=O)cc3)ncc21
IC50 [1]: 86.6 µM
IC50 [2]: 26.6 µM
IC50 [3]: 84.5 µM

Cn1c(=O)c(=O)n(C2CCCC2)c2nc(N/N=C/c3ccccc3Cl)ncc21
IC50 [1]: 14 µM
IC50 [2]: 16.3 µM
IC50 [3]: 9.86 µM

Cn1c(=O)c(=O)n(C2CCCC2)c2nc(N/N=C/c3cccc([N+](=O)[O-])c3)ncc21
IC50 [1]: 15.2 µM
IC50 [2]: 20.3 µM
IC50 [3]: 12.3 µM

Cn1c(=O)c(=O)n(C2CCCC2)c2nc(N/N=C/c3ccc(OC(F)(F)F)cc3)ncc21
IC50 [1]: 6.15 µM
IC50 [2]: 7.18 µM
IC50 [3]: 12.9 µM
